Test system: MS2 coat protein
Assay: apparent Kd, MS2 coat protein; higher = weaker binding; RNA-MaP array; FMN 200 µM where present
Method in brief: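 Apparent Kd: the median of filtered binding-curve fits from single clusters. Designs were transcribed on Illumina sequencing-chip clusters by stalled E. coli RNA polymerase and titrated with SNAP-549-labelled MS2 coat protein from 0.7 or 1.5 nM, doubling to 3 µM, in 100 mM Tris-HCl pH 7.5, 80 mM KCl, 4 mM MgCl2, BSA, DTT, yeast tRNA and Tween-20. Each series ran without and then with constant ligand, and green signal was normalised to red-channel RNA signal and control-cluster median Fmax.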

[1] = designed as: ON switch for flavin mononucleotide, no ligand
[2] = ligand present: flavin mononucleotide, designed as: ON switch for flavin mononucleotide
[3] = designed as: OFF switch for flavin mononucleotide, no ligand
[4] = ligand present: flavin mononucleotide, designed as: OFF switch for flavin mononucleotide

Row | Sequence | apparent Kd [1] | apparent Kd [2] | apparent Kd [3] | apparent Kd [4]
1 | AUACUCAUGUAAGGAUAUGCGGCCGUUUCGGCUGCAGAAGGUACUAUAAUACAUGAGGAUCACCCAUGUCUCUCGCAUUGCGAG | 556 nM | 61.4 nM |  | 
2 | GUCUUCCUAGGAUAUACAUGAGGAUCACCCAUGUACAGUUUCGUCAAAGGAUAAUCGCGUAGAAGGAGGUGGAU |  |  | 16.5 nM | 23.6 nM
3 | AAUAUGAGCUGGUUUAAAUCCUAAACAUGAGGAUCACCCAUGUAGGAUAUCAGCACGAUAAGUGCUGAGAAGGACAUCCAGCUC |  |  | 15.1 nM | 15.2 nM
4 | AUGUUGCGAGGAUAUAUUUACUGGUUGUUGUUUGGUUGGGAACAUGAGGAUCACCCAUGUAGAAGGUGCAUAAC |  |  | 54.5 nM | 49.9 nM
5 | GCCAUCGUACGAGGAUAUGGCACCGAAACGGUGCCAGAAGGCGUGUCAAUAGACAUGAGGAUCACCCAUGUAUUAUCGAUGGCA | 23.2 nM | 17.6 nM |  | 
6 | GGGUACAGUGAGAAGGUCUGCGGAUUCCUUAACAUGAGGAUCACCCAUGUAGAAGGAUAUCACAGGUAAAGGUCGUCUAACGAU |  |  | 5.49 nM | 6.82 nM
7 | UAUAAUUAGUAGAAGGACGGAGAGUAAGAAGUCGUAGGAUAUACAAAAGACAUGAGGAUCACCCAUGUGAGUAUGUUGGGAAGG |  |  | 7.05 nM | 7.62 nM
8 | GUCACGAAUGUAGGAUAUCGAGUGGAUAACACUCGAGAAGGACAUGAGGAUCACCCAUGUACUAUGAAAGAUAAUAAACGUGAC |  |  | 14.4 nM | 20.4 nM
9 | AGUACCAUGUAGAAGGGAUAUCUGAUUCAGAUAUCAGGAUAUACAUGAGGAUCACCCAUGUAAAUGUACUCCACGAAAGUGGAA |  |  | 22.1 nM | 63.8 nM
10 | GUAGCUAUCGGAGGAUAUUCAUACCGGAUACGGACAUGAGGAUCACCCAUGUGCCGAAAGGCUUGGGAGAAGGCCGAUAGCUAC | 108 nM | 16.9 nM |  | 
11 | ACUAAACGAGGAUAUACUAACAAACCUCAAACAUACAUCAAACAUGAGGAUCACCCAUGUAGAAGGCGUAAACU |  |  | 37.6 nM | 17.6 nM
12 | AAAAAACAUGAGGAUCACCCAUGUGAGGAUAUCACUAGUCAGUCCUCGGAGUGAGUACUGAGAAGGCACAUAAA |  |  | 68.1 nM | 44.9 nM
13 | CUUUAGUGAGGAUAUUAGUAGUAAUACAAUAGUAUUACUACUGAGAAGGCACAUGAGGAUCACCCAUGUUCCUC |  |  | 27.8 nM | 292 nM
14 | GUAUUGAUAACAGGAUAUAUGAGUCCUACAUGAGGAUCACCCAUGUAGGUGAUCAGCCGUGAUUAGUAGAAGGGUUAUCAAUAC | 12.5 nM | 5.98 nM |  | 
15 | GUAGCAUACCAAGGAUAUUUAGGACUUUGAUAGACAUGAGGAUCACCCAUGUGGCGUUAGUCACGGGAGAAGGUGGUAUGCUAC | 63.5 nM | 16.9 nM |  | 
16 | GGGCCGGUGGAGAAGGAGCUUACGAAACGUAGGCUAGGAUAUCCACAUGAGGAUCACCCAUGUGGGAAUAUCUGAUUUUCGCAG |  |  | 4 nM | 5.26 nM
17 | GGACAUUUACAGAAGGGCAAUUUAUUUAUUGAUUAUUUAGUUCUGUUUUGCAGGAUAUGUUUUACAUGAGGAUCACCCAUGUCC | 66.8 nM | 36.2 nM |  | 
18 | AUUGAUAUUGAGGAUAUGCUUUUAUUUGUUCUUGCAGAAGGCGAUACAUGAGGAUCACCCAUGUUUAUGGAAGU |  |  | 40.8 nM | 48 nM
19 | GCGAGUAAAGCAGGAUAUCUAUUGUCUCUGUAACAUGAGGAUCACCCAUGUAGAGAAGGGCUUAGUCAUACACUUCGAACUCGC |  |  | 5.57 nM | 5.38 nM
20 | AUUAUUUAGUGAGGAUAUACAGAUUAUGAGUUUGUAGAAGGCACUUUCCUCAGGACAUGAGGAUCACCCAUGUGUUAAUAAGAU |  |  | 89.7 nM | 316 nM
21 | UGAAACUACGAGAAGGACAUGUGGUCCUUCAGUUACAUGAGGAUCACCCAUGUAGGAUAUCGUAGUUUCAGGAUCGUGAGAUCA |  |  | 34.7 nM | 14.6 nM

Row | Sequence | apparent Kd [1] | apparent Kd [2] | apparent Kd [3] | apparent Kd [4]
22 | GUCCCUACAUGAGGAUCACCCAUGUGGGCGGUAAGGAGCCCACAGGAUAUGCGAAGUAGGACAUAGCAGAAGGGUGGUGUUCAG | 146 nM | 97.3 nM |  | 
23 | UGCAUGUAAGGAUAUGCAUCCGCCAACGAACCGGCGGCACAGCAGAAGGUACAUGAGGAUCACCCAUGUGUCCC |  |  | 34.8 nM | 195 nM
24 | GUAGCUAUCGGAGGAUAUUCAUACCGGAAACGGACAUGAGGAUCACCCAUGUGGCGAAAGACUUGGGAGAAGGCCGAUAGCUAC | 183 nM | 35.5 nM |  | 
25 | ACAAGAGCGGAAGGAUAUUUUACAUGAGGAUCACCCAUGUAAUAAAUGAGGAUCACGGAUGUAGUAAAGAAGGUCCGGAUAAGA |  |  | 26.1 nM | 32.8 nM
26 | ACUUUACGAGGAUAUACUGUCGGGCCUCGGGCGUCCCUGCGACAUGAGGAUCACCCAUGUAGAAGGCGUUUACU |  |  | 20.6 nM | 35.2 nM
27 | UUAAAUCAUGUAGGAUAUGCAUGGCGAAGCUACGCAGAAGGACAUGAGGAUCACCCAUGUUAUAGCUACCGAUAAAGGUGGCAA |  |  | 84.3 nM | 214 nM
28 | UGAUCUUUUGUUAGGAUAUGCUGGCUGAAAAGUCAGCAGAAGGGACAUGAGGAUCACCCAUGUUCUCUCUUUUU |  |  | 9.66 nM | 13.6 nM
29 | AAUUUAAUACAUGAGGAUCACCCAUGUAAAUUAAUUAAGAUCUAGGAUAUCAGCUCGUUUAGAGCUGAGAAGGAGAUCACAUGU | 16.6 nM | 14.1 nM |  | 
30 | UGUGGGAGCAGAGGAUAUUACAUGAGGAUCACCCAUGUAUGAACCAAUAGCUGGAAACAGCAAUGUAAGAAGGCUGCUCCGACA |  |  | 13 nM | 165 nM
31 | ACAUACAUUCGAGGAUAUCGGUGAUUAAUAAUACGAGAAGGCGAUUUAAGGCAUAAAGCCUUAGACAUGAGGAUCACCCAUGUA | 97.9 nM | 43.8 nM |  | 
32 | CGUUCAGAGAACGAUACGAAUGGACAUGAGGAUCACCCAUGUAGAAGGACAGGAGAAUAACGACUGUAGGAUAUACAUUUAGUG |  |  | 41.3 nM | 76 nM
33 | AAUGUCUGAGGAUAUCGAAUAGUGUACAUGAGGAUCACCCAUGUUUUUAUUAGUAUAUUACGAGAAGGCAGUGGAA |  |  | 17.8 nM | 14.8 nM
34 | AGCACGAAAGUGCAACGAUGUAGCAGAAGGACAUGAGGAUCACCCAUGUAAGCAGUAUCUGCAAUGUAGGAUAUGCUACAUCGA |  |  | 13.6 nM | 119 nM
35 | GAUUGACAUGAGGAUCACCCAUGUGAGGAUAUCGGCCGGACCUUGUUAGCUUCCACCGCGAGAAGGCACAUCGG |  |  | 19.7 nM | 21.3 nM
36 | UGUGGUGGUCAGGAUAUAAAUUGCGCCUGACGCUUAGAAGGGACUACAUGAGGAUCACCCAUGUGAGAGCUUCA |  |  | 16.4 nM | 15.9 nM
37 | UUGCGGUAGGAGAAGGACAGAGGCGGAAACACAAACAUGAGGAUCACCCAUGUAGGAUAUCCUACCUAACGCGGAUCCCUCCAG |  |  | 11.1 nM | 34.6 nM
38 | ACAUGAGGAUCUCCCAUGUAAAAUUAGGAUAUAUGACUGCACAUGAGGAUCACCCAUGUUUUACCGUAGAAGGGAUAAAUAAUU | 867 nM | 855 nM |  | 
39 | AUAAGUCGAGGAUAUACGGGAUGCUAGCGAAAGCUAGCAUAACAUGAGGAUCACCCAUGUAGAAGGCGACAAUA |  |  | 56.2 nM | 104 nM
40 | UAUAUAUAGGCAGGAUAUACAUGAAUAUAUAUAAUAUAAUAUAAUAUAACAUGAGGAUCACCCAUGUAGAAGGGCCAAUAUAUA |  |  | 56.2 nM | 117 nM
41 | GUCUCGAUGUAGAAGGCCGCGUCCGGCUCACGCGGAGGAUAUACAUGAGGAUCACCCAUGUGUCUGUGGCUUAUAUGUUACGGA |  |  | 70.8 nM | 68.3 nM
42 | GGCUAGCCUCAAGGAUAUACGCUCUCAACAAAGAACCGACUACAUGAGGAUCACCCAUGUACCAUGUAGAAGGUGAGGUUAGCC | 906 nM | 58.1 nM |  | 

Source: the EternaBench riboswitch data
